This note sets out measurements from publication PMC9661475 (Journal of Medicinal Chemistry, 2022).

The subject of series [1] is EV-D68 VP1 expression. Briefly: Western blot assay of viral VP1 in RD cells. It is filed as cell-based, Enterovirus D68. The settings on record: EV-D68-infected RD cells, MOI 0.01, 12 hpi. Put shortly:
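RD cells (8.0 × 10^4 per well) were seeded and infected after 24 h with EV-D68 at MOI 0.01, with gradient-diluted test compound or DMSO, for 1.5 h. Cells were lysed in RIPA at 12 hpi. Equal protein was run on 10% SDS-PAGE, transferred to PVDF and blocked with 5% skim milk. Blots were probed with anti-EV-D68 and tubulin antibodies, then HRP secondaries, with ECL detection.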
(In general: In western blotting, separated proteins are transferred to a membrane and probed.)

The test system of series [2] is EV-D68 VP1 expression. The experiment in a line: Immunofluorescence assay of viral VP1 in RD cells. The settings on record: EV-D68-infected RD cells, MOI 1, 12 h. It is filed as cell-based, Enterovirus D68. Put shortly: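 RD cells were infected with EV-D68 at MOI 1 in the presence of test compound for 12 h. They were then fixed with 4% formaldehyde for 30 min, permeabilized with 0.1% Triton X-100 for 30 min and blocked with 5% bovine serum. Staining used rabbit anti-VP1 with an Alexa-546 secondary and 1 μM Hoechst33342 for nuclei, followed by fluorescence microscopy imaging.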

Series [3] deals with EV-D68. Briefly: Plaque formation assay in RD cells. It is filed as cell-based, Enterovirus D68. The settings on record: concentration of 1 μM. Put shortly:
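RD cells grown overnight received serially diluted virus stock plus test compound for 1.5 h. The supernatant was then removed and replaced with a 2× DMEM overlay containing 2% low-melting agarose.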

The test system of series [4] is EV-D68 strain STL-2014-12. Briefly: CPE reduction assay, EV-D68 STL-2014-12 in RD cells. In kind it is cell-based, Enterovirus D68. The settings on record: for EC50: Enterovirus D, EVD68, RD, CPE assay, anti-EV-D68 activity; for anti-EV-D68 activity: running text on series 1 SAR.
The nature of series [5]: Pharmacokinetic study in SD rats. In kind it is in vivo. The settings on record: male, rat, plasma, iv, 1 mg/kg. Put shortly:
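Male SD rats (6–9 or 6–8 weeks old, depending on compound; n = 3) received a single iv dose of 1 mg/kg. The vehicle was 5% DMSO/5% Solutol HS-15/90% water or 5% DMSO/95% HP-β-CD in water. Jugular blood was taken into heparin at 0.083, 0.25, 0.5, 1, 2, 4, 6 and 24 h. Plasma, obtained by centrifugation at about 4 °C, was assayed by LC-MS/MS.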

Series [6] can be described thus: Liver microsome stability assay, rat. It is filed as in vitro ADME. The settings on record: liver microsomes. Put shortly: (§1)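 Test compound (1 μM final) was incubated at 37 °C with rat, beagle dog or human liver microsomes (0.5 mg/mL protein) and 1 mM NADPH, with a parallel no-NADPH control. Aliquots were quenched at 0, 5, 15, 30 and 60 min in solution containing internal standard, centrifuged at 4 °C and analysed by LC-MS/MS. t1/2 and intrinsic clearance were derived from compound depletion.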
Background: Liver microsomes are vesicles of endoplasmic reticulum, rich in cytochrome P450 enzymes.

Series [7] can be described thus: Liver microsome stability assay, dog. In kind it is in vitro ADME. The settings on record: beagle, liver microsomes. Put shortly:
as §1

Series [8] can be described thus: Liver microsome stability assay, human. It is filed as in vitro ADME. The settings on record: liver microsomes. Put shortly: as §1
In the next series the test system is various EV-D68 strains. Briefly: CPE assay, various EV-D68 strains. The settings on record: Enterovirus D, EVD68. It is filed as cell-based. Put shortly: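 RD cells (DMEM, 10% FBS, 37 °C, 5% CO2) were seeded at 1.5 × 10^4/well and grown for 24 h. They were infected with 100 TCID50 of strain STL-2014-12, US/KY/14-18953, US/MO/14-18947 or Fermon, plus test compound in 3-fold dilutions (0.01–200 μM) or DMSO, for 72 h at 37 °C. ATP was read by CellTiter-Glo luminescence and normalised to uninfected and infected controls. EC50 is the concentration giving a 50% ATP increase.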

Series [9] deals with EV-D68. Briefly: Time of drug addition assay. In kind it is cell-based, Enterovirus D68. The settings on record: 2 μM, RD cells, 0.01 MOI, viral load by qRT-PCR.
Series [10] concerns EV-D68 virions. Briefly: Thermoprotection assay. The settings on record: 12.5 μM, heated 2 min, TCID50. Further details: species or system Enterovirus D68. Put shortly:
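Virus (2 × 10^6 PFU/ml) was preincubated with test compound (12.5 μM) or DMSO for 30 min at 33 °C. It was then heated for 2 min at 37–59 °C and rapidly cooled to 4 °C. Residual titre was measured by TCID50 on RD cells: 10-fold virus dilutions, CPE scored after 72 h, Reed–Muench calculation.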

For series [11], the system named is EV-D68 virions. Briefly: Particle stability thermal release assay. On the set-up: species or system Enterovirus D68. The settings on record: 10 μg/mL, 1.5 μg purified EV-D68, SYTO9. Put shortly: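 Test compound (10 μg/mL) or DMSO was mixed with 1.5 μg EV-D68 and SYTO9 nucleic-acid dye, at 5% DMSO. The mixture was held at 33 °C for 15 min, then ramped from 25 to 99 °C. Fluorescence was recorded in triplicate at 1 °C steps, and melting temperature was taken from the negative first-derivative curve.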

Structures are written as SMILES.

As to `Cl.Nc1ccc(-c2ccc3ncc(-c4noc(C(F)(F)F)n4)cc3c2)cc1` [19·HCl, 4-(3-(5-(Trifluoromethyl)-1,2,4-oxadiazol-3-yl)quinolin-6-yl)aniline Hydrochloride], the “expression level of viral VP1” value with EV-D68 VP1 expression [1] and in the series on EV-D68 VP1 expression [2] was “significantly inhibited the expression level of viral VP1 in a dose-dependent manner” in each case. Besides, the “replication of EV-D68 virus particles (plaque formation)” value in the series with EV-D68 [3] is “significantly inhibited the replication of EV-D68 virus particles”.

Usually EC50 stands for the concentration at which the effect is half-maximal. Read a high EC50 as a need for much substance. Take `CCCc1ccc(-c2ccc3ncc(C(=O)OCC)cc3c2)cc1` [Compound 10, Ethyl 6-(4-Propylphenyl)quinoline-3-carboxylate]: the EC50 in series [4] was > 10 µM.

On to `CCOC(=O)c1cnc2ccc(-c3cccc(N)c3)cc2c1` [Compound 11, Ethyl 6-(3-Aminophenyl)quinoline-3-carboxylate], for which, in series [4], the concentration for a half-maximal effect (EC50) was > 10 µM.

For the compound `CCOC(=O)c1cnc2ccc(-c3cn[nH]c3)cc2c1` [Compound 17, Ethyl 6-(1H-Pyrazol-4-yl)quinoline-3-carboxylate], the “anti-EV-D68 activity” value in series [4] was “complete loss of activity”.

Consider `CCOC(=O)c1cnc2ccc(-c3ccc(C(N)=O)cc3)cc2c1` [Compound 18, Ethyl 6-(4-Carbamoylphenyl)quinoline-3-carboxylate], for which the “anti-EV-D68 activity” value in series [4] is on record as “inactivation”.

Broadly, the clearance is a measure of how efficiently the substance is removed, as volume per time. Higher therefore signals a high capacity for elimination. What is called CLint scaled is the capacity of the preparation to metabolise the compound, expressed as a volume cleared per time. Low readings indicate greater metabolic stability, high ones faster metabolism. On to `Nc1ccc(-c2ccc3ncc(-c4noc(C(F)(F)F)n4)cc3c2)cc1` [Compound 19, 4-(3-(5-(Trifluoromethyl)-1,2,4-oxadiazol-3-yl)quinolin-6-yl)aniline], for which, in series [4] (EC50 ratio, STL-2014-12), the “increase in antiviral potency compared to compound 15” value is ~10 fold. In [5], the clearance at 24 h came out at 64 ± 13.1 mL/min/kg. For the same compound, the CLint scaled at 1 h, 1 µM in series [6] amounted to 61.2 mL/min/kg. This compound also came in with a CLint scaled at 1 h, 1 µM in series [7] of 116 mL/min/kg. This compound also gave an intrinsic clearance (CLint scaled) at 1 h, 1 µM in [8] of 10.8 mL/min/kg. The EC50 in the series with various EV-D68 strains was in the range of 0.05 to 0.1 µM. Moreover, in the series on EV-D68 [9], the “antiviral activity, drug added after 1 hpi (phases II and IV)” value was “antiviral activity disappeared”; the “antiviral activity, drug added at 0–1 h (phase I) and 0–14 h (phase III)” value is recorded as “significant antiviral activity”. Further, in the series on EV-D68 virions [10], the “thermal inactivation of virus at 55 °C” value is recorded as “significantly reduce the thermal inactivation” and the “virus activity at 57 °C” value is given as “maintained certain virus activity”.

In [5], `CCc1nc(-c2cnc3ccc(-c4ccc(N)cc4)cc3c2)no1.Cl` [Compound 21·HCl, 4-(3-(5-Ethyl-1,2,4-oxadiazol-3-yl)quinolin-6-yl)aniline Hydrochloride] had a clearance at 24 h of 106 ± 10 mL/min/kg. The “expression level of viral VP1” value with EV-D68 VP1 expression [1] and in the series on EV-D68 VP1 expression [2] was “significantly inhibited the expression level of viral VP1 in a dose-dependent manner” in each case. The “replication of EV-D68 virus particles (plaque formation)” value in the series on EV-D68 [3] is “significantly inhibited the replication of EV-D68 virus particles”.

With `Cc1cc(CCCOc2c(C)cc(-c3noc(C(F)(F)F)n3)cc2C)on1` [Pleconaril, pleconaril, reference compound], in the series with EV-D68 [9], the “antiviral activity, drug added after 1 hpi (phases II and IV)” value is recorded as “same experimental results”; the “antiviral activity, drug added at 0–1 h (phase I) and 0–14 h (phase III)” value was “same experimental results”. In addition, in the series with EV-D68 virions [10], the “thermal inactivation of virus at 55 °C” value was “significantly reduce the thermal inactivation”. In the series on EV-D68 virions [11], the “protection against viral particles (PaSTRy)” value was “almost no protection”.
